UHRF1 MBD2 ctr: UHRF1 methyl-DNA binding inhibition. UHRF1 binding to methylated oligo, TR-FRET. inhibition, % at 4.4 µM. hit rate 0.75% among 370,000; in the data active = inhibition above about 21%;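 note: UHRF1 SRA domain binding a hemimethylated CpG hairpin DNA probe; 0% = median of test compound wells and 100% = reference inhibitor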
Rin1 Abl inh: inhibitors of human Rin1-Abl protein interaction; TR-FRET Rin1/Abl binding, biochemical; AID 588664; hit rate 0.4% among 360,000; P00519+Q13671; inhibition, % at 7.35 µM; in the data active = inhibition above about 5%, passing the limit was not always enough
LEDGF integ inh: blocks HIV-1 LEDGF/p75-dependent DNA integration; inhibition, % at 3.7 µM; TR-FRET IN-LEDGF/p75 DNA integration, Eu/Cy5; hit rate 0.64% among 370,000;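 active = inhibition above the screen-wide mean plus 3 SD, cut at about 13% in these data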;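 note: signal is the Cy5 over europium emission ratio at 671 and 618 nm; 0% = plate median of compound wells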
MBD2 DNA inh: blocks human MBD2 binding to methylated DNA | inhibition, % at 4.4 µM | hit rate 0.31% among 370,000 | Q9UBB5 | AID 686964 | TR-FRET, MBD2 binding to methylated oligonucleotide; in the data active = inhibition above about 13%
TDP2 absorb: TDP2 (human) inhibition, absorbance primary screen; recombinant TDP2, T5PNP hydrolysis, p-nitrophenol absorbance 415 nm; hit rate 0.34% among 370,000; O95551; inhibition, % at 12.8 µM;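 active = inhibition above the mean of all tested compounds plus 3 SD, set per campaign, cut at about 25% in these data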;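 note: 0% = DMSO with enzyme and 100% = buffer with substrate but no TDP2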
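Assay system: recombinant human TDP2 / Reagent: T5PNP substrate at 5 mM, a TopII-DNA adduct mimic / Measured by: epi absorbance from released p-nitrophenol / Evaluation: % inhibition relative to enzyme-containing and enzyme-free wells / Control set: enzyme-free and DMSO wells / Replicates: each compound tested once, singlicate / Schedule: enzyme reaction with compound for 2 h at 37 °C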
IN multimer up: activates HIV-1 integrase multimerization in LEDGF counter-screen. shares compounds with LEDGF integ inh. TR-FRET HIV-1 integrase multimerization, biochemical. activation, % at 7.7 µM. hit rate 17% among 2,000; in the data active = activation above about 8.9%
TRFRET interf: optically interferes with TR-FRET readout in LEDGF counter-screen. shares compounds with LEDGF integ inh. TR-FRET optical interference counterscreen, HIV-1 IN multimerization. inhibition, % at 7.7 µM. 2,000 tested, under 10 active. AID 1053135;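 active = inhibition above the mean over all tested compounds plus 3 SD, which no compound reached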;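 note: 0% = integrase with antibodies and DMSO and 100% = antibodies without integrase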
IN-LEDGF confirm: LEDGF/p75-dependent HIV-1 integration inhibition, confirmation; hit rate 36% among 2,000; TR-FRET LEDGF/p75-dependent HIV-1 integration, biochemical; inhibition, % at 3.7 µM; shares compounds with LEDGF integ inh; AID 1053136; in the data active = inhibition above about 14%
* hit, by the source's call; x = no result shown. This is a sample that favours compounds with a hit; in the whole collection about 1.9% have one here.

SMILES | UHRF1 MBD2 ctr | Rin1 Abl inh | LEDGF integ inh | MBD2 DNA inh | TDP2 absorb | IN multimer up | TRFRET interf | IN-LEDGF confirm
CC(C)(C)NC(=O)NC(=O)CSc1ccc(S(=O)(=O)N2CCCCC2)cn1 | -0.9 | 0.4 | 20.2* | -5.7 | -12.3 | 0.8 | -4.0 | 1.1
COc1cc(C(=S)N2CCOCC2)ccc1OS(=O)(=O)c1ccc(C)cc1 | 1.2 | -2.3 | 20.1* | 0.9 | -14.0 | 0.3 | -1.2 | -4.8
COc1ccc(-c2cnc3c(NC=O)cc(-c4ccoc4)cn23)cc1OC | -6.3 | -1.0 | 27.8* | -6.1 | -16.0 | -0.7 | 3.3 | 5.2
Cc1oc(-c2ccc(Cl)cc2)nc1CS(=O)CC(=O)NCCCN1CCOCC1 (configuration not stated) | 1.6 | -0.8 | 17.6* | 1.1 | 2.4 | -0.3 | 1.6 | -7.2
COc1ccc(CN2CCN(Cc3cccc(Oc4ccccc4)c3)CC2)c(OC)c1OC | -4.0 | -0.7 | -0.8 | -3.3 | 8.2 | x | x | x
Cn1cc(Cl)c(-c2n[nH]c(=S)n2-c2ccc(F)cc2)n1 | -1.4 | -5.5 | 28.3* | -1.1 | 6.8 | -0.7 | 3.6 | -6.4
Cc1ccc(-c2ccc(C(=O)O)o2)cc1Cl | -0.9 | -0.9 | -3.2 | -2.5 | 2.5 | x | x | x
Cc1ccccc1-c1nc(C#N)c(N2CCCCC2)o1 | -2.6 | 0.4 | 1.4 | -3.6 | 21.3 | x | x | x
O=C(O)CCC(=O)Nc1ccc(N2CCCCCC2)cc1 | -2.4 | -0.7 | 14.3* | -3.3 | 13.1 | 5.0 | -25.0 | -10.2
Nc1c(N(C(=O)Nc2ccc(Cl)c(Cl)c2)C2CCCC2)c(=O)[nH]c(=O)n1Cc1ccccc1 | -0.8 | -0.2 | 13.9* | 2.9 | -0.1 | 0.7 | -2.5 | 0.7
Cc1cc(-c2csc(NC(=O)c3ccc(=O)[nH]c3)n2)c(C)n1Cc1ccccc1 | 0.8 | -1.5 | 16.9* | 7.2 | -6.9 | 5.8 | -29.2 | 25.9*
Cc1nc(Oc2ccccc2)c2ccccc2n1 | 4.6 | -3.8 | -4.7 | 5.1 | -0.6 | x | x | x
CCOC(=O)c1ccc(N/C=C/C(=O)C(C)(C)C)cc1 | -0.6 | -1.3 | -4.6 | 4.3 | -4.7 | x | x | x
N#C/C(=C\c1ccc(C#N)cc1)C(=O)N1CCCC1 | x | -2.8 | x | x | x | x | x | x
O=C(Cc1ccc(NS(=O)(=O)c2ccc(F)cc2)cc1)NCc1cccnc1 | 3.0 | 0.6 | 2.5 | -0.8 | -1.3 | x | x | x
CC(=O)c1ccc(NC(=O)c2ccc3nc(-c4ccco4)c(-c4ccco4)nc3c2)cc1 | x | 0.8 | x | x | x | x | x | x
C=CCn1c(N)c(C(=O)NCCC2=CCCCC2)sc1=S | 3.9 | 3.4 | 19.0* | 1.5 | 3.4 | 4.9 | -24.7 | -1.0
COc1ccc(C[C@@H]2CN3C(=NC[C@@H]3C)N2C[C@H](C)NC(=O)CCC2CCCCC2)cc1 | 2.4 | 2.9 | 52.0* | 2.5 | 6.1 | -3.3 | 11.9 | -4.2
CN1CC(O)([C@H](Cc2ccccc2)NC(=O)OC(C)(C)C)OCC1C(=O)NCc1cccc2ccccc12 (some centres not stated) | 1.4 | x | -4.5 | 5.1 | 3.8 | x | x | x
COc1ccc(-c2nc3ccccc3c(=O)n2NC(=O)Cc2ccccc2)cc1 | -4.0 | -0.5 | 51.8* | -3.0 | 8.4 | 0.8 | -3.9 | -5.3
CC(C)CCNC(=O)[C@H](CSCc1ccccc1)N1Cc2ccccc2C1=O | 3.5 | -3.0 | -0.6 | -3.1 | -5.0 | x | x | x
COC(=O)[C@]12C[C@H](CC(=O)NCC3CCCCC3)C(=O)N(Cc3ccco3)C1=C[C@H](C(C)C)O[C@@H]2C1CC1 | -1.6 | x | -1.3 | -3.2 | -2.6 | x | x | x
COc1cccc(-c2cc3nc(NCCCN(C)C)n(C)c(=O)c3s2)c1 | 2.0 | -6.1 | 5.8 | -4.4 | -16.9 | x | x | x
COc1ccc2c(c1)[C@@]1(NCCc3c1[nH]c1ccc(OC)cc31)C(=O)N2C | -1.4 | x | 2.7 | -1.7 | -0.2 | x | x | x
Nc1cc(S(=O)(=O)N2CCCCC2)ccc1Oc1ccc(Cl)cc1 | -1.4 | -1.4 | 40.0* | -2.5 | -5.7 | -0.1 | 0.5 | -2.8
Cc1ccc(-n2c(SCC(=O)N/N=C/c3ccccc3OCC(=O)O)nc3ccccc3c2=O)cc1 | -2.0 | -3.6 | 67.5* | -2.3 | 12.0 | 0.4 | -1.5 | 2.6

Bioassay records (PubChem BioAssay)
